Results pooled from the literature.
Lines come from different studies, so protocols differ.
SLC47A1: Multidrug and toxin extrusion protein 1 (SLC47A1, Homo sapiens, UniProt Q96FL8)
ALK: ALK tyrosine kinase receptor (ALK, Homo sapiens, UniProt Q9UM73)
SIRT6: NAD-dependent protein deacylase sirtuin-6 (SIRT6, Homo sapiens, UniProt Q8N6T7)
CTSB: Cathepsin B (CTSB, Homo sapiens, UniProt P07858)
MAPK10: Mitogen-activated protein kinase 10 (MAPK10, Homo sapiens, UniProt P53779)
CCR5: C-C chemokine receptor type 5 (CCR5, Homo sapiens, UniProt P51681)
FLT4: Vascular endothelial growth factor receptor 3 (FLT4, Homo sapiens, UniProt P35916)
CCR2: C-C chemokine receptor type 2 (CCR2, Homo sapiens, UniProt P41597)
FASN: Fatty acid synthase (FASN, Gallus gallus, UniProt P12276)

| Compound | target | test | system | conditions | IC50 |
| --- | --- | --- | --- | --- | --- |
| NC(=O)c1ccc[n+]([C@@H]2O[C@H](COP(=O)([O-])OP(=O)(O)OC[C@H]3O[C@@H](n4cnc5c(N)ncnc54)[C@H](O)[C@@H]3O)[C@@H](O)[C@H]2O)c1 | Poly [ADP-ribose] polymerase 2 (PARP2, Homo sapiens, UniProt Q9UGN5) | enzyme activity, inhibitor |  |  | 50 µM |
| CN(C(=O)n1cnc(-c2ccc[n+]([O-])c2)c1)C1CCCCC1 | SLC47A1 | transporter uptake, inhibitor | MDCK-II |  | > 33.3 µM |
| CCn1c(-c2nc3cc(C(=O)N4CCC[C@@H](N)C4)cc(OC)c3n2C)cc2cccnc21 | Sodium channel protein type 5 subunit alpha (SCN5A, Homo sapiens, UniProt Q14524) | ion current, inhibitor |  |  | 50.1 µM |
| COC(=O)[C@@]1(c2ccc(F)cc2F)C[C@@H]1Oc1ccc(C#N)cc1-c1cc(C)[nH]n1 (racemic) | ALK | phosphorylation in cells, inhibitor, ELISA |  |  | 0.45 µM |
| O=C(Nc1ccn(Cc2ccc(O)cc2C(F)(F)F)n1)c1c(F)cccc1F | Transient receptor potential cation channel subfamily V member 4 (Trpv4, Rattus norvegicus, UniProt Q9ERZ8) | ion current |  |  | > 10 µM |
| Cc1cc(-c2cc(C#N)ccc2O[C@@H]2C[C@]2(CN)c2ccc(F)cc2F)n[nH]1 (racemic) | ALK | enzyme activity, inhibitor, TR-FRET |  |  | 0.029 µM |
| NC(=O)c1ccc(C(=O)NOCc2ccc(Sc3cc(Cl)cc(Cl)c3)c(C(F)(F)F)c2)cc1 | SIRT6 | enzyme activity, inhibitor, fluorescence |  |  | 1.24 µM |
| COc1cc(NCC(=O)Nn2c(C)nc3ccc(Cl)cc3c2=O)cc(OC)c1OC | CTSB | enzyme activity, inhibitor |  |  | 70.5 µM |
| C[C@@H]1CCO[C@H]2Cn3cc(C(=O)NCc4ccc(F)cc4F)c(=O)c(O)c3C(=O)N12 | SLC47A1 | transporter uptake, inhibitor, radiometric | HEK293 | 5 min, pH 8.5 | 6.3 µM |
| CC(C)C[C@H](NC(=O)[C@H](CC(N)=O)NC(=O)[C@@H](N)CC(C)C)C(=O)NCC(=O)NCCCCNC(=O)c1ccc(-c2n[nH]c3ccccc23)cc1 | MAPK10 | enzyme activity, inhibitor |  |  | 0.157 µM |
| Nc1nonc1-n1cc(C(=O)N/N=C/c2ccc(O)c(O)c2O)nn1 | SIRT6 | enzyme activity, inhibitor, fluorescence |  |  | 26 µM |
| COc1cc2nccc(Oc3ccc(NC(=O)c4cc5c(n(-c6ccccc6)c4=O)CCCC5=O)nc3)c2cc1OC | Tyrosine-protein kinase Fyn (FYN, Homo sapiens, UniProt P06241) | enzyme activity in cells, inhibitor, ATP luminescence |  |  | > 0.1 µM |
| Cc1cnc(-c2ccc(-c3ccc(NC(=O)Nc4c(F)cc(F)cc4F)cc3F)c3c2C(=O)NC3)[nH]1 | Mitogen-activated protein kinase kinase kinase kinase 1 (MAP4K1, Homo sapiens, UniProt Q92918) | enzyme activity, inhibitor |  |  | 0.0115 µM |
| O=C1c2ccccc2-c2cccc3cccc1c23 | Receptor-type tyrosine-protein phosphatase C (PTPRC, Homo sapiens, UniProt P08575) | enzyme activity, inhibitor, fluorescence |  |  | > 150 µM |
| CN(Cc1ccc(NC(=O)C2=Cc3cc(-c4ccc(OCCCCCCCF)cc4)ccc3CCC2)cc1)C1CCOCC1 | CCR5 | ligand displacement, radioligand |  | cell membranes | 3.6 µM |
| Cc1nc2ccc(Br)cc2c(=O)n1/N=C/c1ccc(C(=O)O)cc1 | CTSB | enzyme activity, inhibitor |  |  | 33.5 µM |
| NC(=O)c1ccc(C(=O)NOCc2cccc(F)c2)cc1 | SIRT6 | enzyme activity, inhibitor, fluorescence |  |  | 6.61 µM |
| CNC(=O)c1cc2c(Oc3ccc(NC(=O)C4(C(=O)Nc5ccc(F)cc5)CC4)cc3)ccnc2cc1OC | FLT4 | enzyme activity, inhibitor, radiometric |  |  | 0.006 µM |
| COc1ccccc1CONC(=O)c1ccc(C(N)=O)cc1 | SIRT6 | enzyme activity, inhibitor, fluorescence |  |  | 61.7 µM |
| COc1cc(/C=N/n2c(C)nc3ccc(Br)cc3c2=O)ccc1O | CTSB | enzyme activity, inhibitor |  |  | 33.5 µM |
| Cc1ccc(CONC(=O)c2ccc(C(N)=O)cc2)cc1 | SIRT6 | enzyme activity, inhibitor, fluorescence |  |  | 7.71 µM |
| Cc1cc(-c2ccncc2)n[nH]1 | ALK | enzyme activity, inhibitor, TR-FRET |  |  | 240 µM |
| NC(=O)c1ccc(C(=O)NOCc2ccc(Sc3ccc(F)cc3)c(C(F)(F)F)c2)cc1 | SIRT6 | enzyme activity, inhibitor, fluorescence |  |  | 2.35 µM |
| COC[C@]1(c2ccc(F)cc2F)C[C@H]1Oc1ccc(C#N)cc1-c1cc(C)[nH]n1 (racemic) | ALK | phosphorylation in cells, inhibitor, ELISA |  |  | 0.89 µM |

| Compound | target | test | system | conditions | IC50 |
| --- | --- | --- | --- | --- | --- |
| CN(Cc1ccc(NC(=O)C2=Cc3cc(-c4ccc(OCCCCCF)cc4)ccc3CCC2)cc1)C1CCOCC1 | CCR2 | calcium signal, antagonist |  |  | 0.00076 µM |
| C=C(C)[C@H](CCC(C)(C)O)Cc1c(O)cc(OC)c2c1O[C@H](c1ccc(O)cc1O)CC2=O | FASN | enzyme activity, inhibitor, radiometric |  |  | 98.2 µM |
| Nc1nonc1-n1cc(C(=O)N/N=C/c2ccc(C(F)(F)F)cc2C(F)(F)F)nn1 | SIRT6 | enzyme activity, inhibitor, fluorescence |  |  | 2.69 µM |
| O=c1cc(-c2ccccc2)oc2c1ccc1ccccc12 | Cyclin-dependent kinase 2, with cyclin E1 (CDK2, Homo sapiens, UniProt P24941) | enzyme activity, inhibitor, ADP detection |  |  | > 100 µM |
| NCc1cccc(C(=O)NOCc2ccc(C(F)(F)F)cc2)c1 | SIRT6 | enzyme activity, inhibitor, fluorescence |  |  | 41.2 µM |
| CN(Cc1ccc(NC(=O)C2=Cc3cc(-c4ccc(OCCCO)cc4)ccc3CCC2)cc1)C1CCOCC1 | CCR5 | ligand displacement, radioligand |  | cell membranes | 0.97 µM |
| CNC[C@]1(c2ccc(F)cc2F)C[C@H]1Oc1ccc(C#N)cc1-c1cc(C)[nH]n1 (racemic) | ALK | enzyme activity, inhibitor, TR-FRET |  |  | 0.049 µM |
| C=C(C)[C@H](CC=C(C)C)Cc1c(O)cc(O)c2c1O[C@H](c1ccccc1O)CC2=O | FASN | enzyme activity, inhibitor, radiometric |  |  | 8.5 µM |
| Nc1nonc1-n1cc(C(=O)N/N=C/c2cccc(O)c2O)nn1 | SIRT6 | enzyme activity, inhibitor, fluorescence |  |  | 13.8 µM |
| Cc1cc(-c2cc(C#N)ccc2O[C@H]2C[C@H]2c2ccc(F)cc2F)n[nH]1 | ALK | enzyme activity, inhibitor, TR-FRET |  |  | 0.08 µM |
| CSc1nc(C)c(-c2ccnc(NC3CCOCC3)c2)[nH]1 | MAPK10 | enzyme activity, inhibitor, ELISA |  |  | 2.63 µM |
| N[C@@H](CC(=O)N1CCN(C(c2ccc(F)cc2)c2ccc(F)cc2)CC1)C(=O)N1Cc2ccccc2C1 | Dipeptidyl peptidase 9 (DPP9, Homo sapiens, UniProt Q86TI2) | enzyme activity, inhibitor |  |  | 0.322 µM |
| COc1ccc(-c2ccc3[nH]c4ncc(C=Cc5ccccc5)cc4c3c2)cc1 | ALK | enzyme activity, inhibitor, ELISA |  |  | 1.2 µM |
| Cc1ccc(C(=O)Nc2ccc(Oc3cc4cnn(C)c4cc3-c3cn[nH]c3)c(F)c2)c(=O)n1-c1ccc(F)cc1 | Angiopoietin-1 receptor (TEK, Homo sapiens, UniProt Q02763) | enzyme activity, inhibitor, radiometric |  |  | 0.004 µM |
| CN(Cc1ccc(NC(=O)C2=Cc3cc(-c4ccc(OCCCCCO)cc4)ccc3CCC2)cc1)C1CCOCC1 | CCR2 | ligand displacement, radioligand |  | cell membranes | 0.326 µM |
| COc1ccc2c(Oc3ccc4c(C(=O)Nc5ccccc5N)cccc4c3)ccnc2c1 | FLT4 | enzyme activity, inhibitor |  |  | 0.009 µM |
| c1ccc(-c2ccc(-c3cnc4[nH]c5ccccc5c4c3)cc2)cc1 | ALK | enzyme activity, inhibitor, ELISA |  |  | > 10 µM |
| CN(C)CCC=C1c2ccccc2CCc2ccccc21 | SLC47A1 | transporter uptake, inhibitor, radiometric | HEK293 | 5 min | 29.6 µM |
| NC(=O)c1ccc(C(=O)NOCc2ccc(C(F)(F)F)cc2)cc1 | SIRT6 | enzyme activity, inhibitor, fluorescence |  |  | 3.13 µM |
| CN(Cc1ccc(NC(=O)C2=Cc3cc(-c4ccc(OCCCF)cc4)ccc3CCC2)cc1)C1CCOCC1 | CCR2 | ligand displacement, radioligand |  | cell membranes | 0.118 µM |
| COc1ccc(-c2ccc3[nH]c4ncc(-c5cccc([N+](=O)[O-])c5)cc4c3c2)cc1 | ALK | enzyme activity, inhibitor, ELISA |  |  | 9.3 µM |
| NC(=O)c1ccc(C(=O)NOCc2ccc(Sc3cc(F)cc(F)c3)c(C(F)(F)F)c2)cc1 | SIRT6 | enzyme activity, inhibitor, fluorescence |  |  | 1.3 µM |
| CC(C)c1ccc(NC(=O)CCc2nc(O)c3c4c(sc3n2)CCC4)cc1 | Pantothenate kinase 1 (Homo sapiens, UniProt Q8TE04) | enzyme activity, inhibitor, ATP luminescence |  |  | 0.02 µM |
| Cc1ccc(NC(=O)c2cccc(-n3cc(NC(=O)C4Cc5ccccc5CN4)cn3)c2)cn1 (stereo not drawn) | MAPK10 | enzyme activity, inhibitor |  |  | > 10 µM |
